{"data": "Published values from different studies", "target": "Leukocyte tyrosine kinase receptor (LTK, Homo sapiens, UniProt P29376)"}
{"SMILES": "COc1ccc2c(c1)O[C@H](c1ccc(OC)c(OC)c1)C[C@@H]2NC(=O)C1(c2ccc3c(c2)OC(F)(F)O3)CC1", "test": "cell-free assay, competition with immobilised ligand", "setting": "1 µM", "remaining binding [%]": 100}
{"SMILES": "CN(c1nccc(-c2cnn3ncccc23)n1)C1CC1", "test": "binding", "setting": "1 µM", "remaining binding [%]": 100}
{"SMILES": "CN([C@@H]1CCc2c(CC(=O)O)c3cc(S(C)(=O)=O)ccc3n2C1)S(=O)(=O)c1ccc(F)cc1", "test": "cell-free assay, competition with immobilised ligand", "setting": "1 µM", "remaining binding [%]": 100}
{"SMILES": "O=C(NCCCN1CCOCC1)c1ccc(Nc2ncc(Cl)c(-c3ccc(Cl)s3)n2)cc1", "test": "binding, competition with immobilised ligand", "setting": "1 µM", "remaining binding [%]": 100}
{"SMILES": "Cc1nc(Cc2cccc(C(F)(F)F)c2)sc1-c1ccc(C(N)=O)nc1", "test": "cell-free assay, competition with immobilised ligand", "setting": "1 µM", "remaining binding [%]": 100}
{"SMILES": "CCN1CCN(Cc2ccc(C(=O)Nc3ccc(C)c(Oc4ccc5c(c4)CC(=O)N5)c3)cc2C(F)(F)F)CC1", "test": "binding, competition with immobilised ligand", "setting": "1 µM", "remaining binding [%]": 100}
{"SMILES": "c1cncc(-c2cccc(Nc3nccc(NC4CCCCC4)n3)c2)c1", "test": "binding, competition with immobilised ligand", "setting": "10 µM", "remaining binding [%]": 68}
{"SMILES": "Nc1ncc2c(n1)-c1c([nH]c3ccc(C#CC4CC4)cc13)CCCC2", "test": "binding, competition with immobilised ligand", "setting": "1 µM", "remaining binding [%]": 100}
{"SMILES": "Cc1cnc(Nc2ccc(C(=O)N3CCC(N4CCCC4)CC3)cc2)nc1-c1cc2ccccc2s1", "test": "binding, competition with immobilised ligand", "setting": "1 µM", "remaining binding [%]": 85}
{"SMILES": "FC(F)(F)Oc1cccc(-c2cnc3ccc(-c4ccncc4)nn23)c1", "test": "cell-free assay, competition with immobilised ligand", "setting": "5 µM", "remaining binding [%]": 100}
{"SMILES": "O=C(Nc1c[nH]nc1C(=O)NC1CCNCC1)c1cc(F)cc(F)c1", "test": "binding, competition with immobilised ligand", "setting": "1 µM", "remaining binding [%]": 74}
{"SMILES": "C[C@@H]1CN(c2cc(-c3n[nH]c4ccc(OC5(C)CC5)cc34)ncn2)C[C@H](C)O1", "test": "cell-free assay, competition with immobilised ligand", "setting": "0.1 µM", "remaining binding [%]": 84}
{"SMILES": "COc1ccnn2ncc(-c3ccnc(N(C)C)n3)c12", "test": "binding", "setting": "1 µM", "remaining binding [%]": 98}
{"SMILES": "CSc1cccnc1N1CCN(Cc2nc3ccccc3[nH]2)CC1", "test": "cell-free assay, competition with immobilised ligand", "setting": "1 µM", "remaining binding [%]": 89}
{"SMILES": "F[C@@H]1CCN(c2nccc(-c3cnn4ncccc34)n2)C1", "test": "binding", "setting": "1 µM", "remaining binding [%]": 92}
{"SMILES": "CC(C)CC(=O)N1CCc2nc(-c3ccc(Br)cc3)nc(N(C)Cc3ccccc3)c2C1", "test": "cell-free assay, competition with immobilised ligand", "setting": "0.1 µM", "remaining binding [%]": 91}
{"SMILES": "C[C@@H]1CCN(c2nccc(-c3cnn4ncccc34)n2)C1", "test": "binding", "setting": "1 µM", "remaining binding [%]": 93}
{"SMILES": "O=C(c1ccc(Nc2ncc(Cl)c(-c3ccc(Cl)s3)n2)cc1)N1CCC(N2CCCC2)CC1", "test": "binding, competition with immobilised ligand", "setting": "1 µM", "remaining binding [%]": 90}
{"SMILES": "c1cnn2ncc(-c3ccnc(N4CCC45COC5)n3)c2c1", "test": "binding", "setting": "1 µM", "remaining binding [%]": 98}
{"SMILES": "COc1cnc(Nc2cccc(S(N)(=O)=O)c2)nc1N1CCN(c2ccccc2)C(=O)C1", "test": "binding, competition with immobilised ligand", "setting": "1 µM", "remaining binding [%]": 91}
{"SMILES": "O=C1CCc2cc(Nc3cc(OC4CCOCC4)c([N+](=O)[O-])cc3Cl)ccc2N1", "test": "cell-free assay, competition with immobilised ligand", "setting": "1 µM", "remaining binding [%]": 100}
{"SMILES": "N[C@H]1CCN(c2nccc(-c3cnn4ncccc34)n2)C1", "test": "binding", "setting": "1 µM", "remaining binding [%]": 100}
